Results reported in paper PMC6893084 (Journal of thrombosis and haemostasis : JTH, 2019).
Several values for one entry are separate records, joined by “and”; a condition that tells them apart may be missing. Equal entries are not always repeated. Where two headings read alike, the source gives them in different places.

How the values were obtained:
[1] = molecular target: SCI–FXIa complex (Homo sapiens, UniProt P03951); assay: In vitro reversibility of SCI inhibition of FXIa by antidotes, S-2366 hydrolysis; assay type: biochemical; details: for restoration potency (EC50) / restoration yield (ΔY) of FXIa activity: FXIa inhibited by 2 μM of SCI, pH 7.4, 37 °C
[2] = system: Trypsin; assay: Chromogenic substrate hydrolysis assay, trypsin; assay type: biochemical, human
Procedure, shortened: (§1)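 Each purified human protease was tested against varying test compound levels under optimal conditions taken from the literature. A chromogenic substrate was used, except for FXIIIa, which used a fluorescence bisubstrate format. Protease activity versus concentration was fitted by non-linear regression to a logistic equation, giving IC50, efficacy (ΔY) and Hill slope.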

[3] = molecular target: T1, FXIa (Homo sapiens, UniProt P03951); assay: Direct inhibition of FXIa, S-2366 chromogenic substrate hydrolysis; assay type: biochemical
Procedure, shortened: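 Full-length wild-type purified human FXIa hydrolysing chromogenic substrate S-2366 in 20 mM Tris-HCl, pH 7.4, 37 °C, with varying test compound. Activity taken as the initial rate of absorbance increase at 405 nm. A logistic dose–response equation fitted to residual protease activity gave IC50, efficacy (ΔY) and Hill slope.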

[4] = system: HT-29 colorectal cell line; details: HT-29, SCI as high as 100 μM; cited from earlier work
[5] = molecular target: T2, DEGR-FXIa (Homo sapiens, UniProt P03951); assay: Fluorescence titration, dansyl fluorescence of DEGR-FXIa; assay type: binding; details: pH 7.4, 37 °C
[6] = Thromboplastin-induced venous thrombosis model in rats; assay type: in vivo; details: 250 μg per rat
[7] = FeCl3-induced arterial thrombosis model in rats; assay type: in vivo, rat
Procedure, shortened: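 Female Wistar rats (~250 g), under ketamine/xylazine with isoflurane maintenance. Test compound (250, 500 or 2000 μg/rat) or enoxaparin in PBS was infused into the tail vein. After 5 min, 10% FeCl3-soaked filter paper was applied to the exposed abdominal aorta between two sutures for 10 min. The clot matured 15 min, sutures were tightened, and thrombus wet and dry weights recorded.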

[8] = molecular target: FXa (Homo sapiens, UniProt P00742); assay: Chromogenic substrate hydrolysis assay, FXa; assay type: biochemical
Procedure, shortened: as §1

[9] = molecular target: Plasmin (Homo sapiens, UniProt P00747); assay: Chromogenic substrate hydrolysis assay, plasmin; assay type: biochemical
Procedure, shortened: as §1

[10] = molecular target: human, wild-type, full-length FXIa (Homo sapiens, UniProt P03951); assay: Michaelis-Menten kinetics of S-2366 hydrolysis by FXIa in the presence of SCI; assay type: biochemical; details: pH 7.4, 37 °C
[11] = molecular target: FXIIa (Homo sapiens, UniProt P00748); assay: Chromogenic substrate hydrolysis assay, FXIIa; assay type: biochemical
Procedure, shortened: as §1

[12] = molecular target: rFXIa-FLABS1 (Homo sapiens, UniProt P03951); assay type: biochemical
[13] = molecular target: Plasma Kallikrein (Homo sapiens, UniProt P03952); assay: Chromogenic substrate hydrolysis assay, plasma kallikrein; assay type: biochemical
Procedure, shortened: as §1

[14] = Mouse tail bleeding; assay type: in vivo; details: IV 35 μg/mouse SCI vs 300 μg enoxaparin
Procedure, shortened: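 Test compound or enoxaparin comparator was given IV, then the tail was transected. Blood loss (mg) and time to cessation of bleeding were measured, with n = 4–7 per group. Groups were compared by two-tailed t-tests with unequal variance.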

[15] = molecular target: T1, FXIa; assay: Fluorescence titration, intrinsic tryptophan fluorescence of FXIa; assay type: binding
[16] = molecular target: T3, Thrombin (Homo sapiens, UniProt P00734); assay: Chromogenic substrate hydrolysis assay, thrombin; assay type: biochemical
Procedure, shortened: as §1

[17] = system: plasma; assay: Plasma clotting times in the presence of added FXI neutralizing antibody; assay type: biochemical; details: antibody 9 μg per 300 μL; SCI as high as 100 μM
Procedure, shortened: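 Plasma APTT was measured by a one-stage recalcification assay at 37 °C, with clotting initiated by CaCl2. Plasma contained FXI-neutralizing antibody at 9 μg per 300 μL, and test compound was varied over a wide concentration range.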

[18] = molecular target: T1, FXIa; assay: FXIa cleavage of macromolecular substrate FIX to FIXa; assay type: biochemical
[19] = system: human whole blood; assay: Hemostasis analysis; details: ex vivo
Procedure, shortened: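 Citrated human whole blood was spiked with varying levels of test compound or enoxaparin and recalcified with CaCl2. A cone was lowered into the blood, and tension from platelets attaching within the fibrin meshwork was recorded automatically as platelet contractile force, thrombin generation time and clot elastic modulus.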

[20] = system: Chymotrypsin; assay: Chromogenic substrate hydrolysis assay, chymotrypsin; assay type: biochemical, human
Procedure, shortened: as §1

[21] = system: rat plasma; assay: APTT of rat plasma; assay type: biochemical
[22] = molecular target: T3, Thrombin; assay: Thrombin inhibition with sub-optimal chromogenic substrate S-2366; assay type: biochemical
[23] = molecular target: T1, FXIa; assay: Competition between SCI and UFH, S-2366 hydrolysis assay; assay type: biochemical; details: UFH increased from 0 to 150 μM; pH 7.4, 37 °C
Procedure, shortened: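 Purified full-length human FXIa hydrolysing S-2366 in 20 mM Tris-HCl, pH 7.4, 37 °C, read as initial rate of absorbance rise at 405 nm. Inhibition curves were run with unfractionated heparin at 0, 5, 50 or 150 μM. Fitted to a logistic dose–response equation for IC50, ΔY and Hill slope.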

[24] = molecular target: T2, DEGR-FXIa; assay: Acrylamide quenching of dansyl fluorescence of DEGR-FXIa; assay type: binding; details: 2 μM SCI; acrylamide 0–800 mM
Procedure, shortened: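 Dansyl-labelled active-site-blocked human FXIa (DEGR-FXIa) in 20 mM Tris-HCl, pH 7.4, 37 °C. Acrylamide (0–800 mM) was added sequentially with or without a fixed level of test compound. Dansyl emission was recorded with excitation at 345 nm. Data were fitted to linear or quadratic Stern–Volmer equations.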

[25] = Maximum tolerated dose
[26] = system: human plasma deficient of antithrombin and heparin cofactor II; assay: Clotting of human plasma deficient of antithrombin or heparin cofactor II; assay type: biochemical; details: plasma deficient in antithrombin or heparin cofactor II
[27] = molecular target: T1, FXIa; assay: FXIa inhibition with sub-optimal chromogenic substrate Spectrozyme TH; assay type: biochemical
[28] = molecular target: FIXa (Homo sapiens, UniProt P00740); assay: Chromogenic substrate hydrolysis assay, FIXa; assay type: biochemical
Procedure, shortened: as §1

[29] = molecular target: rFXIa-FLWT (Homo sapiens, UniProt P03951); assay: Direct inhibition of recombinant full-length wild type FXIa, S-2366 hydrolysis; assay type: biochemical; details: pH 7.4, 37 °C
[30] = system: human whole blood; assay: Thromboelastography; details: ex vivo
Procedure, shortened: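 Citrated human whole blood with varying levels of test compound or enoxaparin was recalcified with CaCl2 to start clotting. The cup oscillated through a 4° 45ˋ angle at 0.1 Hz. Reaction time (min), angle (deg), maximum amplitude and shear elastic modulus were recorded automatically.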

[31] = Rat tail bleeding; assay type: in vivo
[32] = molecular target: rFXIa-FLABS2 (Homo sapiens, UniProt P03951, K547A/R548A/R550A); assay type: biochemical
[33] = molecular target: FVIIa/TF (Homo sapiens, UniProt P08709); assay: Chromogenic substrate hydrolysis assay, FVIIa/TF; assay type: biochemical
Procedure, shortened: as §1

[34] = molecular target: FXIIIa (Homo sapiens, UniProt P00488); assay: Fluorescence-based bisubstrate assay, FXIIIa; assay type: biochemical
Procedure, shortened: as §1

[35] = system: human plasma; assay: Activated partial thromboplastin time; assay type: biochemical
[36] = system: human plasma; assay: Prothrombin time; assay type: biochemical; details: even at 150 μM
Procedure, shortened: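 One-stage recalcification clotting assay of human plasma containing varying levels of test compound. Clotting was started with Thromboplastin-D and CaCl2 at 37 °C and time to clot recorded. Clotting time versus concentration was fitted with a quadratic equation to give the concentration that doubles clotting time.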

T1 sequence (P03951 388-625 limits assumed): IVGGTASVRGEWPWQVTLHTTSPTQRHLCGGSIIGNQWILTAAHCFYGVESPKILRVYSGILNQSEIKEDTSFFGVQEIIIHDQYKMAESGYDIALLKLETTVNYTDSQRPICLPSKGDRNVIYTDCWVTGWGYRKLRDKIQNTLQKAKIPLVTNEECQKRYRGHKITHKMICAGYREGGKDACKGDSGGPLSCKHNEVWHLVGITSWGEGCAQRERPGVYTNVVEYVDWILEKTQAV
T1 sequence (P03951 19-387 limits assumed): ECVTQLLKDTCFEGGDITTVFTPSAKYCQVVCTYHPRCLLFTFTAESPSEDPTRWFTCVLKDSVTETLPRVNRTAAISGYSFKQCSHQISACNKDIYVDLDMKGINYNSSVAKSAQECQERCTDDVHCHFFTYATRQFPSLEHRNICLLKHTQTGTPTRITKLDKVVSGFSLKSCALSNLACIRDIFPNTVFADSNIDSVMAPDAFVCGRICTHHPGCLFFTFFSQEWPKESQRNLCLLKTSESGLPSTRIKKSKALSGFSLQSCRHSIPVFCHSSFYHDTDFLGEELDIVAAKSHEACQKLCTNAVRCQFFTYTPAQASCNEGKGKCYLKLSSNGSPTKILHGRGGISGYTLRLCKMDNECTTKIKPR
Sequence of SCI–FXIa complex (P03951 388-625 limits assumed): as the sequence (P03951 388-625 limits assumed) above
Sequence of SCI–FXIa complex (P03951 19-387 limits assumed): as the sequence (P03951 19-387 limits assumed) above
T2 sequence (P03951 388-625 limits assumed): as the sequence (P03951 388-625 limits assumed) above
T2 sequence (P03951 19-387 limits assumed): as the sequence (P03951 19-387 limits assumed) above
Sequence of rFXIa-FLABS2 (P03951 388-625 K547A/R548A/R550A limits assumed): as the sequence (P03951 388-625 limits assumed) above, with K160A, R161A, R163A counted along it
Sequence of rFXIa-FLABS2 (P03951 19-387 limits assumed): as the sequence (P03951 19-387 limits assumed) above
Sequence of human, wild-type, full-length FXIa (P03951 388-625 limits assumed): as the sequence (P03951 388-625 limits assumed) above
Sequence of human, wild-type, full-length FXIa (P03951 19-387 limits assumed): as the sequence (P03951 19-387 limits assumed) above
Sequence of rFXIa-FLABS1 (P03951 388-625 limits assumed): as the sequence (P03951 388-625 limits assumed) above
Sequence of rFXIa-FLWT (P03951 388-625 limits assumed): as above
Sequence of rFXIa-FLWT (P03951 19-387 limits assumed): as the sequence (P03951 19-387 limits assumed) above
Sequence of Plasmin (P00747 581-810 limits assumed): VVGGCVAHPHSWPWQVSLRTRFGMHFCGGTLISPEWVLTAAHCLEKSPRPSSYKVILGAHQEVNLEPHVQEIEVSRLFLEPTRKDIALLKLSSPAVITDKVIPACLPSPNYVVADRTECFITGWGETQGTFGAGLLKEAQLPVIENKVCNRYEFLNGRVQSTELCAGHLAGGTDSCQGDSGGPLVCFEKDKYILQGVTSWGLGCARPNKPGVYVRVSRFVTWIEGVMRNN
Sequence of Plasmin (P00747 97-580 partner limits assumed): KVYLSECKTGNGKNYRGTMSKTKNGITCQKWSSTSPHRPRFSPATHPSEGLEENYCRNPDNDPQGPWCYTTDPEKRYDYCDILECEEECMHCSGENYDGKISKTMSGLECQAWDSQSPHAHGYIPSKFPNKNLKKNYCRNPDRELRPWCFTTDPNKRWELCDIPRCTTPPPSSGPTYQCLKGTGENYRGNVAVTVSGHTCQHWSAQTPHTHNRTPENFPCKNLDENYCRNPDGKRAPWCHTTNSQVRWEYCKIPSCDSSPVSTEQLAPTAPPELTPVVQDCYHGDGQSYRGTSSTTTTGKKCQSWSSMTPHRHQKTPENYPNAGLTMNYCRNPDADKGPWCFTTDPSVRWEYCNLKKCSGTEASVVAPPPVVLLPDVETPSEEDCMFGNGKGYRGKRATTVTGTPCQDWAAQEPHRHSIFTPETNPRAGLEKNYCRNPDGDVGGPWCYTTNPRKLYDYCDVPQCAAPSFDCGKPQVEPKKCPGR
Sequence of FXIIa (P00748 373-615 limits assumed): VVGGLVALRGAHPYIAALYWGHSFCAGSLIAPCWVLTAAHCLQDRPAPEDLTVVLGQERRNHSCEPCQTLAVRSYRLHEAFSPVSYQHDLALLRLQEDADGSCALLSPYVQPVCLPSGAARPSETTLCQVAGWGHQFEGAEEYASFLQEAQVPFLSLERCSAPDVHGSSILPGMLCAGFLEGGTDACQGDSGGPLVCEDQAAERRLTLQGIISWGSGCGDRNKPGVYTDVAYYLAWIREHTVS

O=S(=O)(O)OC[C@H]1O[C@@](COS(=O)(=O)O)(O[C@H]2O[C@H](COS(=O)(=O)O)[C@@H](OS(=O)(=O)O)[C@H](OS(=O)(=O)O)[C@H]2OS(=O)(=O)O)[C@@H](OS(=O)(=O)O)[C@@H]1OS(=O)(=O)O [SOS, sucrose octasulfate]
restoration potency (EC50) [1]: 750 µg/mL | restoration yield (ΔY) of FXIa activity [1]: ~ 39%

polybrene
restoration potency (EC50) [1]: 0.4 µg/mL | restoration yield (ΔY) of FXIa activity [1]: ~ 88%

protamine sulfate
restoration potency (EC50) [1]: 14.0 µg/mL | restoration yield (ΔY) of FXIa activity [1]: ~ 69%

sulfated chiro-inositol [SCI]
IC50 [2]: > 50 µM | potency relative to SPGG (better) ([3]; FXIa inhibition): ~ 2 fold and 2 fold | efficacy of FXIa inhibition ([3]; S-2366, pH 7.4, 37 °C): 100% | IC50 ([3]; full length, wild type, purified human FXIa, S-2366, pH 7.4, 37 °C): 0.28 ± 0.01 µM | IC50 ([3]; read-out: potency of FXIa inhibition): 0.28 µM and ~0.28 µM | cellular toxicity (cell death) [4]: No significant adverse effect | increase in dansyl fluorescence [5]: 152% | Kd ([5]; read-out: affinity (KD), dansyl fluorescence): 0.025 µM | reduction of average dry weight of thrombus [6]: 48% | wet weight of thrombus less than PBS group [6]: ~ 42% | wet weight of thrombus ([6]; n=13, PBS 38.61±3.56 mg): 22.46 ± 1.14 mg | wet weight of thrombus lower than negative control (PBS) ([7]; 250 μg per rat): ~ 33% | wet weight of thrombus ([7]; 250 μg per rat, n=14, PBS 43.35±2.63 mg): 28.85 ± 2.12 mg | decrease of average dry thrombus weight vs PBS ([7]; 500 or 2000 μg/animal): 55–63% | decrease of average wet thrombus weight vs PBS ([7]; 500 or 2000 μg/animal): 53–55% | IC50 [8]: > 40 µM | IC50 [9]: > 40 µM | decrease of VMAX [10]: ~ 4 fold | VMAX in the presence of SCI ([10]; decreased from 52.1): 14.2 mAU/min | IC50 [11]: > 50 µM | potency relative to rFXIa-FLWT [12]: essentially identical | IC50 ([12]; full length FXIa missing A3 domain's HBS): 3 ± 0.2 µM | IC50 [13]: > 65 µM | blood loss and bleeding time [14]: much lower than that induced by enoxaparin | Kd ([15]; intrinsic fluorescence, pH 7.4, 37 °C): 0.063 ± 0.011 µM | saturating increase in intrinsic fluorescence ([15]; pH 7.4, 37 °C): 133% | stoichiometry of SCI binding to dimeric FXIa ([15]; spectrofluorometric titration): 1.83±0.08 | IC50 [16]: > 40 µM | effect on plasma clotting times with FXI neutralizing antibody [17]: did not significantly impact plasma clotting times | inhibition of FXIa cleavage of FIX to FIXa [18]: dose-dependently inhibited | effect on HAS parameters [19]: reduced platelet contractile force and clot elastic modulus, whereas prolonged force onset time | IC50 [20]: > 40 µM | effect on APTT of rat plasma [21]: preferentially enhance APTT | inhibition of thrombin with S-2366 [22]: essentially no inhibition | increase of IC50 of FXIa inhibition with UFH [23]: ~ 6 fold | dansyl fluorescence of SCI–DEGR-FXIa complex on acrylamide addition [24]: remained invariant | highest dose studied relative to effective dose ([25]; 25 mg/animal, no bleeding or cellular toxicity): > 100 fold | tolerability (mobility, weight loss, bleeding) ([25]; rats, 5, 10 and 25 mg per animal IV, n=3/group, 7 days observation): well tolerated | effect on APTT of serpin-deficient plasma [26]: preferentially prolonged the APTT | reversibility with protamine ([1]; protamine as antidote): > 50% | inhibition of FXIa with Spectrozyme TH [27]: potent inhibition | IC50 [28]: > 65 µM | IC50 [29]: 4.2 ± 0.6 µM | effect on TEG parameters [30]: increase time to initial fibrin formation, while decrease all other parameters | blood loss ([31]; 250 μg/rat IV, n=15, PBS 147±29 mg): 119 ± 41 mg | tail bleeding time ([31]; 250 μg/rat, PBS 13±4): 14 ± 4 min | reduction in efficacy relative to rFXIa-FLWT [32]: ~ 20% | weaker inhibition relative to rFXIa-FLWT [32]: ~ 5 fold | IC50 ([32]; full length FXIa missing catalytic domain's HBS): 20.7 ± 3.6 µM | IC50 [33]: > 50 µM | IC50 [34]: > 90 µM | concentration for 2-fold increase in APTT [35]: 32.2 µM | impact on the PT [36]: minimal
